This note sets out measurements from PubChem BioAssay AID624038 (The Scripps Research Institute Molecular Screening Center, 2012).

Each structure is given as a SMILES string. The campaign covered roughly 360,000 compounds. About 1,100 (0.31%) were called active.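 Rule for the calls: active = activation above the run cutoff, the mean activation of all test compounds plus 3 SD (cut at about 18% in these data); inactive = the rest.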 The sample as a whole holds a higher share of actives than the screen did.

The target of the assay is Muscarinic acetylcholine receptor M5 (Homo sapiens) (UniProt P08912). Kind of assay: CHRM5 PAMs potentiating acetylcholine calcium signal – CHO-K1 cells, Fluo-8 calcium fluorescence, primary screen (AID 624038). To be noted: CHO-K1 hM5, Fluo-8 calcium, ACh EC20 PAM; at 3 µM; stronger effect = higher value; 0% = ACh EC20, 100% = ACh EC100. The procedure, abridged: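 Measured by: Fluo-8 calcium fluorescence; material: human M5 receptor in CHO-K1 cells; schedule: Post-acetylcholine fluorescence recording 140 s; benchmarks: low control EC20 acetylcholine (0%), high control EC100 acetylcholine (100%); read-out: Max/basal fluorescence ratio as % of EC20–EC100 ACh window; compound: single dose, 3 µM nominal final test concentration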
Chain of Muscarinic acetylcholine receptor M5 (Homo sapiens) (P08912 whole entry, looked up): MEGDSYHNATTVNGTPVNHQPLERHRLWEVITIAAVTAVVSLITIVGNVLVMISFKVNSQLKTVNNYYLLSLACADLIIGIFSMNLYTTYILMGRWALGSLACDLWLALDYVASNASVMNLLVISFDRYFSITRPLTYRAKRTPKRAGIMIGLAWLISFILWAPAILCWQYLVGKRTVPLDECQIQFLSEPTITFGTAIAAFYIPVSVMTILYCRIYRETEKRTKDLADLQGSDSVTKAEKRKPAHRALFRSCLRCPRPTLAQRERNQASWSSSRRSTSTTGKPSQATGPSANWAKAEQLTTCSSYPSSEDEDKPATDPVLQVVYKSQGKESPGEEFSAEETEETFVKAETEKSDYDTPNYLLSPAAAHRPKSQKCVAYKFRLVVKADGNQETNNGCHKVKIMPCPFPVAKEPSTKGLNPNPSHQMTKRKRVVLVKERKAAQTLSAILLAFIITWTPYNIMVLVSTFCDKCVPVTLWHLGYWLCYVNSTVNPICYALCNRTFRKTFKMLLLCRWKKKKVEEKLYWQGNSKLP
As to `CC1CN(CCOc2ccccc2[N+](=O)[O-])CC(C)O1` (stereo unspecified), the activation is 8.76% (inactive).

For `CCC(C)(C)n1nnnc1C(c1ccc(OC)c(OC)c1)N1CCN(C(=O)c2ccco2)CC1` (stereo unspecified), the activation is 4.04% (inactive).

`CCC1CCCCN1CCNS(=O)(=O)c1ccc2c(c1)CCN2C(C)=O` (stereo unspecified): the activation is 2.47% (inactive).

For `COc1ccc(C(C(=O)NC2CCCCC2)N(C(=O)c2snc(C(N)=O)c2N)c2ccccc2OC)cc1` (stereo unspecified), the activation is -2.86% (inactive).

As to `CCN(CC)C(=O)CSc1nnc(CNc2ccc(F)cc2)n1Cc1ccco1`, the activation is 26.3% (active).

For the molecule `O=C(CSc1nc2ncccc2[nH]1)Nc1ccc2c(c1)OCCO2`, the activation is -2.19% (inactive).

`CCCCCCN1CCN(C2CN(Cc3cn(CCCCCC)nn3)S(=O)(=O)C2)CC1` (stereo unspecified): the activation is 0.04% (inactive).

Consider `O=C(CNC(=O)c1ccccc1F)c1ccc(Br)cc1`, for which the activation is 1.83% (inactive).

As for `Cc1cc(C)c(OCCN2CC(C)OC(C)C2)c(Br)c1` (stereo unspecified), the activation was 23.1% (active).

Take `O=C(CCN1C(=O)[C@@H]2Cc3ccccc3CN2C1=O)NCCc1ccccc1`: the activation was -2.71% (inactive).

Turning to `CCC(C)NC(=O)c1ccccc1NC(=O)c1ccccc1N(C)S(C)(=O)=O` (stereo unspecified), the activation was 2.75% (inactive).

Turning to `Cc1ccc2[nH]c(=O)c(COC(=O)c3ccccn3)cc2c1`, the activation was -8.69% (inactive).

For the molecule `COc1ccc(N2CCN(CCCNC(=O)C3CCN(S(=O)(=O)N4CCOCC4)CC3)CC2)cc1`, the activation was -0.18% (inactive).

On to `Cc1cccn2c(=O)c3cc(C(=O)NCCN4CCOCC4)c(=N)n(Cc4cccnc4)c3nc12`, for which the activation was 28.1% (active).

For the molecule `COc1ccccc1C(=O)NC(=S)Nc1ccc(N2CCOCC2)cc1`, the activation is 4.29% (inactive).

With `Cc1ccc(-c2nnc(CN3CCN(C)CC3)o2)cc1`, the activation is 5.27% (inactive).

Regarding `CN(C)c1ccc(NC(=S)N(CCc2ccccc2)C2CC(=O)N(c3c(Cl)cccc3Cl)C2=O)cc1` (stereo unspecified), the activation was 8.56% (inactive).

Regarding `CN(C)Cc1c(C#N)c2ccccc2n1C`, the activation is 18.2% (active).

As for `CCOC(=O)CNC(=O)/C=C/c1c(Cl)cccc1Cl`, the activation was 20.4% (active).

For the molecule `COc1ccccc1C(=O)Nc1ccc(OCC(=O)N2CCCCC2)cc1`, the activation was 1% (inactive).

With `CCN(CC)Cc1csc2ccc(Br)cc12`, the activation was -8.32% (inactive).

Take `Cc1cc(C)n(-c2ccc3nncn3n2)n1`: the activation was 0.99% (inactive).

Take `CC(C)C(=O)Nc1ccc2c(c1)oc1ccccc12`: the activation was -7.04% (inactive).

`C[C@H]1COC(=O)[C@H](CC(=O)OC(C)(C)C)C/C=C\C[C@@H](CC(=O)N[C@H](CO)Cc2ccccc2)C(=O)N1`: the activation was 20.5% (active).

As for `CCN(Cc1ccccc1)C(=O)Cc1ccc(OC)c(S(=O)(=O)N2CCOCC2)c1`, the activation was 0.97% (inactive).

Regarding `CC(=O)Nc1ccc(N2C(=O)C3C4C=CC(CC4)C3C2=O)cc1` (stereo unspecified), the activation was 3.09% (inactive).
